Source: ChEMBL document CHEMBL5705902, “Role of G Protein-Coupled Receptor Kinases 2 and 3 in μ-Opioid Receptor Desensitization and Internalization” (Mol Pharmacol, 2015)
Activity calls are given as the source filed them. The rule behind the calls is not given here.

Assays:
[1] = molecular target: Mu-type opioid receptor (Rattus norvegicus) (UniProt P33535); assay: Inhibition of MOPr desensitization in wistar rat LC neuron cells assessed as reduction in the DAMGO induced desensitization at 30 uM incubated for 15 mins before in the presence of GF109203X; type: functional, cell-based
[2] = molecular target: Mu-type opioid receptor (Rattus norvegicus) (UniProt P33535); assay: Inhibition of HA-tagged rat MOPr in HEK293 cells assessed as DAMGO induced MOPr phosphorylation at Ser375 level at 30 uM preincubated for 30 mins by western blot analysis; type: functional, cell-based
Outline: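 Serum-starved HEK 293 cells stably expressing HA-rat MOPr were pretreated with inhibitor for 30 min, then DAMGO 10 μM for 5 min. Receptor was enriched on WGA-agarose overnight at 4°C and blotted for pSer375. Densitometry was done in duplicate and normalized to total HA-MOPr; n = 3.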

[3] = molecular target: Mu-type opioid receptor (Rattus norvegicus) (UniProt P33535); assay: Inhibition of HA-tagged rat MOPr in HEK293 cells assessed as prevention in DAMGO induced MOPr phosphorylation at Thr376 level at 30 uM preincubated for 30 mins by western blot analysis; type: functional, cell-based
[4] = molecular target: Mu-type opioid receptor (Rattus norvegicus) (UniProt P33535); assay: Inhibition of HA-tagged rat MOPr stably expressing in HEK293 cells assessed as increase in ERK1/2 phosphorylation level at 30 uM preincubated for 30 mins by westernblot analysis; type: functional, cell-based
Outline: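 HEK 293 cells stably expressing HA-tagged rat MOPr were grown to 90% confluence and serum-starved 24 h. Inhibitor was added for 30 min, then DAMGO 10 μM for 5 min. pERK1/2 was measured by Western blot with ECL detection. Densitometry was done in duplicate, normalized to total ERK1/2 and expressed as % of maximal DAMGO response; n = 4.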

[5] = molecular target: Serine/threonine-protein kinase Sgk1 (Homo sapiens) (UniProt O00141); assay: Inhibition of human SGK1 assessed as remaining activity at 1 uM in presence of 32ATP relative to control
Outline: (§1)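 Express panel of 52 purified human kinases run in vitro. Kinase activity was measured directly by a radioactive filter-binding assay with ³²ATP, at ATP levels at or below each kinase's calculated Km for ATP. The compound was tested at 1 μM. Each assay was run in duplicate, and activity is given as the mean percentage (with S.D.) of activity without inhibitor.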

[6] = molecular target: Interleukin-1 receptor-associated kinase 4 (Homo sapiens) (UniProt Q9NWZ3); assay: Inhibition of human IRAK4 assessed as remaining activity at 1 uM in presence of 32ATP relative to control; outline: as §1
[7] = molecular target: Serine/threonine-protein kinase PAK 4 (Homo sapiens) (UniProt O96013); assay: Inhibition of human PAK4 assessed as remaining activity at 1 uM in presence of 32ATP relative to control; outline: as §1
[8] = molecular target: Protein kinase C (PKC) (Homo sapiens) (UniProt O94806+P41743+P17252+P05129+Q05655+P05771+Q05513+Q02156+P24723+Q15139+Q04759); assay: Inhibition of PKC (unknown origin) at 1 uM in presence of 32ATP relative to control; type: protein assay
Outline: (§2)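 Express screen of 52 purified human kinases run as a radioactive filter-binding assay with 32ATP, at 1 μM inhibitor. ATP was at or below each kinase's calculated Km. Activity is given as percent of the activity without inhibitor. Run in duplicate; mean with S.D.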

[9] = molecular target: Mitogen-activated protein kinase; ERK1/ERK2 (Homo sapiens) (UniProt P27361+P28482); assay: Inhibition of ERK1/2 (unknown origin) at 1 uM in presence of 32ATP relative to control; type: protein assay; outline: as §2
[10] = molecular target: Serine/threonine-protein kinase N2 (Homo sapiens) (UniProt Q16513); assay: Inhibition of human PRK2 at 1 uM in presence of 32ATP relative to control; outline: as §1
[11] = molecular target: 3-phosphoinositide-dependent protein kinase 1 (Homo sapiens) (UniProt O15530); assay: Inhibition of human PDK1 assessed as remaining activity at 1 uM in presence of 32ATP relative to control
3-phosphoinositide-dependent protein kinase 1 (Homo sapiens), sequence (O15530 whole entry, looked up): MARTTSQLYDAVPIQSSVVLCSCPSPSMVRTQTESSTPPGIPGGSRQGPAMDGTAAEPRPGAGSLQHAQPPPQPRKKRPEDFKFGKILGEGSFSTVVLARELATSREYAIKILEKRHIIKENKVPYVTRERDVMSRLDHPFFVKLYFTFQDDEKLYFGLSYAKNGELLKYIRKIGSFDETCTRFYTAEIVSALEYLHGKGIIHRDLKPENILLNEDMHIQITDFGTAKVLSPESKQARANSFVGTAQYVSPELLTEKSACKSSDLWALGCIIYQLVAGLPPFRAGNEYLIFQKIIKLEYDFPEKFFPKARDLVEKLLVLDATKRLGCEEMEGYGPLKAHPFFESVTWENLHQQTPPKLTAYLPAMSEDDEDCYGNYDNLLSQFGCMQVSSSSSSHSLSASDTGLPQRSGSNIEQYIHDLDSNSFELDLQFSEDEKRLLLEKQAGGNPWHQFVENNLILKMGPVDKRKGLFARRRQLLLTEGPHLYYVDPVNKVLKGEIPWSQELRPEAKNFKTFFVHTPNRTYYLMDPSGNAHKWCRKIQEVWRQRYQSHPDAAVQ

Mu-type opioid receptor (Rattus norvegicus), sequence (P33535 whole entry): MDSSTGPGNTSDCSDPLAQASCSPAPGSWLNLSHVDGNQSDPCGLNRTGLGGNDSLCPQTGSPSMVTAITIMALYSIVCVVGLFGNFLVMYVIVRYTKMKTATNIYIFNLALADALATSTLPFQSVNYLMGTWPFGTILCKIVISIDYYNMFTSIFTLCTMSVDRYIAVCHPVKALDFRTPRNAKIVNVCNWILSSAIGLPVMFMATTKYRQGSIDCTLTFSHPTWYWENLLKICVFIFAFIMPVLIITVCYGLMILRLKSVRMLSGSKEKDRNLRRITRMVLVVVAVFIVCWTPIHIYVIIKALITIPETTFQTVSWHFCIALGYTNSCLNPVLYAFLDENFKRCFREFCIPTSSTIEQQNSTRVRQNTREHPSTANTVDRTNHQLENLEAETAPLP
Serine/threonine-protein kinase N2 (Homo sapiens), sequence (Q16513 whole entry, looked up): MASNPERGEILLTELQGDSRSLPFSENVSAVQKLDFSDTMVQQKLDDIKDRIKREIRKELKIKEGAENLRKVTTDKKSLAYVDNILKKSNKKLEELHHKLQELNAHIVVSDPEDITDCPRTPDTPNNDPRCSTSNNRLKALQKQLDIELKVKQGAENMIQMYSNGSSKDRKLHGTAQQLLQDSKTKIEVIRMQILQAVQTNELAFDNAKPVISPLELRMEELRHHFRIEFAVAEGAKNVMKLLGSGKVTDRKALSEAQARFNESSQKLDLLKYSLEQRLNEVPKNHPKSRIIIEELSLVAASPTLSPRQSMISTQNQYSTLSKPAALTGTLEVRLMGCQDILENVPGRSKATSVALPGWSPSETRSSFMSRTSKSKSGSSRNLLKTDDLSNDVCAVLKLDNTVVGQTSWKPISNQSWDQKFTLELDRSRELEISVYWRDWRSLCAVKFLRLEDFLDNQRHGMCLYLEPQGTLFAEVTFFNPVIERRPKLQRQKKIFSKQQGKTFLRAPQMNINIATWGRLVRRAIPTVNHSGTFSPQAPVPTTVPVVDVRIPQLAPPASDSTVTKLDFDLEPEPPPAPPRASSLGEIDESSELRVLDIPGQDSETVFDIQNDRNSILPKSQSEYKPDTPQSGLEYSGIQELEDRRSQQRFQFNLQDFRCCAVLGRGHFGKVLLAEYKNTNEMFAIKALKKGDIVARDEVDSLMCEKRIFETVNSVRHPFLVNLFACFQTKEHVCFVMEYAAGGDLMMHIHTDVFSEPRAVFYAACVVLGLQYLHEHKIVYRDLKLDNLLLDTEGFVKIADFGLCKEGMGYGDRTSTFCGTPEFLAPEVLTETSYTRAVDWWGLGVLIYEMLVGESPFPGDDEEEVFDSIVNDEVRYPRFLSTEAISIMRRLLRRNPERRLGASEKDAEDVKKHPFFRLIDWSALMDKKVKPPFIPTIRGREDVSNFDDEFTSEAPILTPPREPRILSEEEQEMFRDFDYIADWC
Interleukin-1 receptor-associated kinase 4 (Homo sapiens), sequence (Q9NWZ3 whole entry): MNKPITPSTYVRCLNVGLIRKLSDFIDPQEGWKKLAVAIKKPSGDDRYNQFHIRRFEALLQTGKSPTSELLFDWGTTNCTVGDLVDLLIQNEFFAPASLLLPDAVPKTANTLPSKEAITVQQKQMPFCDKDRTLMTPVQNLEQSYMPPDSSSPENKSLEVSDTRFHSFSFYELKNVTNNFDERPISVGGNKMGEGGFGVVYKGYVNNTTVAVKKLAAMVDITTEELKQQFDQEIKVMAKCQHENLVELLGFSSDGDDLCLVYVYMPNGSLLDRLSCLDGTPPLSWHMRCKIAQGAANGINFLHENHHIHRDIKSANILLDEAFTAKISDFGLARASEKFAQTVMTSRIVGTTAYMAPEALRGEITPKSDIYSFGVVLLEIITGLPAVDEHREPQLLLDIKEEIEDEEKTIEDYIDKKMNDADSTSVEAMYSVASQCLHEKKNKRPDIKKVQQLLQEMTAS
Serine/threonine-protein kinase Sgk1 (Homo sapiens), sequence (O00141 whole entry): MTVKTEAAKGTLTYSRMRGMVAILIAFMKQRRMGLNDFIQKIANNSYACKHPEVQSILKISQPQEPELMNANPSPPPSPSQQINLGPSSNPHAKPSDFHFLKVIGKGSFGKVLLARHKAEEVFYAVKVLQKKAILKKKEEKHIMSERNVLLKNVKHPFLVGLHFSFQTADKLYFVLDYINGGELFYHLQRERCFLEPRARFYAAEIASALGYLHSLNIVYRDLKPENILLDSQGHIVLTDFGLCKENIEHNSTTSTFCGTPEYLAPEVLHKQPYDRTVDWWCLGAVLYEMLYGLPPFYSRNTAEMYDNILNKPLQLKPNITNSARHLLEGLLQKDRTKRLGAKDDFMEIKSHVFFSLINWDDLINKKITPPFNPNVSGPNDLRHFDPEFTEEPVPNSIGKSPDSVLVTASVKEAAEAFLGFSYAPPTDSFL
Serine/threonine-protein kinase PAK 4 (Homo sapiens), sequence (O96013 whole entry, looked up): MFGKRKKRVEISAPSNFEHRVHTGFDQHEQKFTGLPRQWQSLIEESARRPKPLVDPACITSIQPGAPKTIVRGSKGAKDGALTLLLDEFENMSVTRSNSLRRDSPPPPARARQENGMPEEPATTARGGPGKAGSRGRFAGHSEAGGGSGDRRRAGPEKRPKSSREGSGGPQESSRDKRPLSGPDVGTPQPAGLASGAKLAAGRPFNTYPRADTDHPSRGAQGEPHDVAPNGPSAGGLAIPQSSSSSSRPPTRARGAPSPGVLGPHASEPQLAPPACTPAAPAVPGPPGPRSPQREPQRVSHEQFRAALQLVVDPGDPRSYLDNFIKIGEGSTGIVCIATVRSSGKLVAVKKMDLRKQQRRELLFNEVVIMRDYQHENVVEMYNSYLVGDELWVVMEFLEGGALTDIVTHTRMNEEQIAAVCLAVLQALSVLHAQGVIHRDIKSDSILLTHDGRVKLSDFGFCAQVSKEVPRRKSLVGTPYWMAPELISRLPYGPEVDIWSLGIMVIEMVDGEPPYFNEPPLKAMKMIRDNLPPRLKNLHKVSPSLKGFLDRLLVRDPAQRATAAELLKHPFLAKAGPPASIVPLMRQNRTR
Mitogen-activated protein kinase; ERK1/ERK2 (Homo sapiens), sequence (P27361 whole entry, looked up): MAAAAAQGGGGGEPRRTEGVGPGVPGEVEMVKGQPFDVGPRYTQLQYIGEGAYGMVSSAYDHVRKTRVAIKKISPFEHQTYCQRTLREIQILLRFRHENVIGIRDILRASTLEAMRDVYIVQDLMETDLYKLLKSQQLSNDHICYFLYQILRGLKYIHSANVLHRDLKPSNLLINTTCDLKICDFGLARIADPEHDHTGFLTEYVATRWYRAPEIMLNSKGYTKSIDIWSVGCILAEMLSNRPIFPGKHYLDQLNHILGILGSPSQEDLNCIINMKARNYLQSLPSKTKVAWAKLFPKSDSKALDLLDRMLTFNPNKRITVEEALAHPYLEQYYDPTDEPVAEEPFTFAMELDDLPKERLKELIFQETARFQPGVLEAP
Mitogen-activated protein kinase; ERK1/ERK2 (Homo sapiens), sequence (P28482 whole entry, looked up): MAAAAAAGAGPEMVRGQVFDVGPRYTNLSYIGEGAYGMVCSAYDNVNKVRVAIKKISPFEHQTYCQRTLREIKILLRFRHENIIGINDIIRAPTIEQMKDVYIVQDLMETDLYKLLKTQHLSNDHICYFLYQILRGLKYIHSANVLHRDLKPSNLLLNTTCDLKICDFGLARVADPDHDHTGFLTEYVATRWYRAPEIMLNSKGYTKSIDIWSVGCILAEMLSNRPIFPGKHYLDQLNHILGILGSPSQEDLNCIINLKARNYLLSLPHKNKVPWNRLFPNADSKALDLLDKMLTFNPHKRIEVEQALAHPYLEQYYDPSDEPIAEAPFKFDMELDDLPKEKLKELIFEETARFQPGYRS

Q: What does the source list for `Cn1c(CNc2cccc(C(=O)NCc3ccccc3C(F)(F)F)c2)nnc1-c1ccncc1`?
A: inhibition [1]: inactive; inhibition [2]: Active; inhibition [3]: Active; inhibition [4]: Active; Activity [5]: 31%; Activity [6]: 96%; Activity [7]: 101%; inhibition [8]: < 20%; inhibition [9]: < 20%; inhibition [10]: 93%; Activity [11]: 93%
